Laboratory results taken from ChEMBL document CHEMBL4613249, “Serendipitous Discovery of Leucine and Methionine Depletion Agents during the Search for Polyamine Transport Inhibitors” (J Med Chem, 2020).
Active and inactive are the calls of the source.

Key:
CHO-K1 [1] = test: Cytotoxicity against CHOK1 cells assessed as effect on cell growth at 10 uM measured after 48 hrs by MTS assay; format: cell-based, Cricetulus griseus; conditions: chinese hamster, cho-k1, 48 h
CHO-K1 [2] = test: Inhibition of polyamine transporter in DFMO-treated CHOK1 cells assessed as prevention of spermidine entry into cells by measuring rescue of DFMO-induced reduction in cell growth at 1 to 10 uM measured after 48 hrs in presence of amine oxidase suppressor aminoguanidine by MTS assay; format: cell-based; conditions: Cricetulus griseus
How it was run: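 CHO K1 cells (1000 cells/well) were pre-incubated 24 h with 1 mM aminoguanidine. They were then given fixed DFMO (4.2 mM) and spermidine (1 μM) plus increasing compound doses for 48 h at 37°C. EC50 is the concentration bringing MTS relative growth halfway between the DFMO+Spd and DFMO-only controls. Runs were done twice in triplicate, with SD.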

CHO-K1 [3] = test: Inhibition of polyamine transporter in CHOK1 cells assessed as rescue of 2.4 uM N-(anthracenylmethyl) homospermidine-induced toxicity by measuring cell growth at 7 uM measured after 48 hrs in presence of amine oxidase suppressor aminoguanidine by MTS assay (reference value: 23%); format: cell-based; design: scale not given: the % may be the effect or the level left; conditions: Cricetulus griseus
How it was run: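 CHO K1 cells (1000 cells/well, aminoguanidine 1 mM preincubation) were given a toxic Ant-44 dose (2.4 μM) with candidate compound at 5 or 7 μM. Cells were incubated 48 h at 37°C, and relative growth versus untreated control was read by MTS.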

CHO-K1 [4] = test: Cytotoxicity against CHOK1 cells assessed as effect on cell growth at < 7 uM measured after 48 hrs by MTS assay; format: cell-based, Cricetulus griseus; conditions: chinese hamster, cho-k1, 48 h
CHO-K1 [5] = test: Potentiation of 0.5 uM N-(anthracenylmethyl) homospermidine-induced toxicity in CHOK1 cells assessed as increase in Ant-44-induced reduction in cell growth measured after 48 hrs in presence of amine oxidase suppressor aminoguanidine by MTS assay; format: functional, cell-based; conditions: Cricetulus griseus
How it was run: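 CHO K1 cells were pretreated 24 h with 1 mM aminoguanidine, then given fixed Ant-44 (0.5 μM) plus increasing compound (up to 5 μM) for 48 h at 37°C. MTS growth was read, with EC50 defined as the dose halving growth relative to Ant-44 alone. Runs were done twice in triplicate, with SD.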

L3.6pl [6] = test: Cytotoxicity against human L3.6PL cells assessed as reduction in cell viability measured after 72 hrs by MTS assay; format: cell-based
How it was run: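 L3.6pl cells, 500 cells/well in RPMI 1640 with 10% FBS and 250 μM aminoguanidine, plated overnight. Compound in PBS added, then 72 h at 37°C. MTS absorbance at 490 nm. IC50 is the dose giving 50% relative growth versus untreated control. Run twice in triplicate.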

L3.6pl [7] = test: Cytotoxicity against human L3.6PL cells assessed as reduction in cell viability at 5 uM measured after 72 hrs by MTS assay; format: cell-based
L3.6pl [8] = test: Potentiation of 2 uM N-(anthracenylmethyl) homospermidine-induced toxicity in human L3.6PL cells assessed as increase in Ant-44-induced reduction in cell growth measured after 72 hrs in presence of amine oxidase suppressor aminoguanidine by MTS assay; format: functional, cell-based
How it was run: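 L3.6pl cells (500 cells/well) were pretreated 24 h with 250 μM aminoguanidine in PBS, then given Ant-44 (2 μM) with increasing compound for 72 h at 37°C. MTS growth was read, with EC50 relative to the Ant-44-only control.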

[9] = biological target: Large neutral amino acids transporter small subunit 1 (Homo sapiens) (UniProt Q01650); test: Inhibition of LAT1-mediated [3H]-leucine uptake in human L3.6PL cells at 30 uM and 37 degree C measured after 2 mins by scintillation counter method; format: cell-based
Large neutral amino acids transporter small subunit 1 (Homo sapiens), sequence (Q01650 whole entry): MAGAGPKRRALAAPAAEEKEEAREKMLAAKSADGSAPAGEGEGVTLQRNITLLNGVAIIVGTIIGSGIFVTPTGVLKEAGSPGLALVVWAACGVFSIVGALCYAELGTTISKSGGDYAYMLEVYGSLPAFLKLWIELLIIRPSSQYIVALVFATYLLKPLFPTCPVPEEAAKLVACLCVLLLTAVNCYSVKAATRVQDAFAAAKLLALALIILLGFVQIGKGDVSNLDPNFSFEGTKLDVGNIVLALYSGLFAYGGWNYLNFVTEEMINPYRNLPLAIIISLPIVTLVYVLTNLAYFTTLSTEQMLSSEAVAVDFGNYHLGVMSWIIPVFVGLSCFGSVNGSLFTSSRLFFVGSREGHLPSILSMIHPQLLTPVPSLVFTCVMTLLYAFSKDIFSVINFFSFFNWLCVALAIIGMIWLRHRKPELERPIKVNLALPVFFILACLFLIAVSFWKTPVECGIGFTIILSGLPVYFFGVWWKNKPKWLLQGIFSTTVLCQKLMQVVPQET

Row | Compound | Activity (CHO-K1 [1]) | inhibition (CHO-K1 [2]) | Activity (CHO-K1 [3]) | Activity (CHO-K1 [4]) | Activity (CHO-K1 [5]) | EC50 (CHO-K1 [5]; CHO-K1, 48 h) | IC50 (L3.6pl [6]) | Activity (L3.6pl [7]) | EC50 (L3.6pl [8]) | inhibition [9]
1 | CC(C)(C)CCN1CCN([C@H](CNCc2ccccc2)Cc2ccccc2)C[C@@H]1Cc1ccccc1 | Non-Toxic | inactive | 2.1% | Non-Toxic | Dose-dependent effect | 0.75 µM | 11.7 µM | Non-Toxic | 3.27 µM | 
2 | Nc1cc(COc2c(Cl)cc(C[C@H](N)C(=O)O)cc2Cl)c2oc(-c3ccccc3)nc2c1 |  |  |  |  |  |  |  |  |  | Active
